The assay deals with Melanocortin receptor 4 (Homo sapiens, UniProt P32245). The assay can be described thus: Displacement of Eu-DTPA-NDP-a-MSH chelate from human melanocortin-4 receptor expressed in HEK293 cells after 1 hr by competitive DELFIA assay. In a few lines: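 HEK293 cells stably carrying hMC4R (pcDNA3.1) were grown in DMEM plus 10% FBS, seeded at 12,000 cells/well and cultured 3 days. Whole cells were competed with unlabeled ligand against 10 nM (final) Eu-DTPA-NDP-α-MSH in binding medium (DMEM, 1 mM 1,10-phenanthroline, bacitracin, leupeptin, 0.3% BSA) for 1 h at 37 °C, in quadruplicate. EC50 and Hill slope came from variable-slope sigmoidal fits.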
Chain of Melanocortin receptor 4 (P32245 whole entry): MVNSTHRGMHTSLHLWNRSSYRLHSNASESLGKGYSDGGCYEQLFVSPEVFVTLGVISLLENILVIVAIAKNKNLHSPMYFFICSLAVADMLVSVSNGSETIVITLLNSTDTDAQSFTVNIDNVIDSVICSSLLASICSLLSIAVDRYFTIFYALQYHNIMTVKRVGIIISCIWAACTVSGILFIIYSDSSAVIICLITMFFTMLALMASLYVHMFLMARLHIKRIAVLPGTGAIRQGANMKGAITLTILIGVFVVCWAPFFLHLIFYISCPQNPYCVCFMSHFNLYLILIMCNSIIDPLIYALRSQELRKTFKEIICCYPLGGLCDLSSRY

A word on the EC50: it is the concentration needed to bring the measured effect to its halfway point. Lower therefore signals a more potent agent. Regarding `CCCC[C@H](NC(=O)COCC(=O)NCCCOCCOCCOCCCNC(=O)COCC(=O)NCCCOCCOCCOCCCNC(=O)[C@H](Cc1c[nH]c2ccccc12)NC(=O)[C@H](CCCNC(=N)N)NC(=O)[C@@H](Cc1ccccc1)NC(=O)[C@H](Cc1cnc[nH]1)NC(=O)[C@H](CCC(=O)O)NC(=O)[C@H](CC(C)C)NC(=O)[C@H](CO)NC(C)=O)C(=O)N[C@H]1CC(=O)NCCCC[C@@H](C(N)=O)NC(=O)[C@H](Cc2c[nH]c3ccccc23)NC(=O)[C@H](CCCNC(=N)N)NC(=O)[C@@H](Cc2ccc3ccccc3c2)NC(=O)[C@H](Cc2cnc[nH]2)NC1=O`, the EC50 came out at 1.7 nM.
The value for `CCCC[C@H](NC(=O)CNC(=O)[C@@H]1CCCN1C(=O)CNC(=O)[C@@H]1CCCN1C(=O)CNC(=O)[C@@H]1CCCN1C(=O)CNC(=O)[C@@H]1CCCN1C(=O)CNC(=O)[C@@H]1CCCN1C(=O)CNC(=O)[C@@H]1CCCN1C(=O)CNC(=O)[C@@H]1CCCN1C(=O)CNC(=O)[C@@H]1CCCN1C(=O)CNC(=O)[C@@H]1CCCN1C(=O)CNC(=O)[C@@H]1CCCN1C(=O)CNC(=O)[C@@H]1CCCN1C(=O)CNC(=O)[C@@H]1CCCN1C(=O)[C@H](Cc1c[nH]c2ccccc12)NC(=O)[C@H](CCCNC(=N)N)NC(=O)[C@@H](Cc1ccccc1)NC(=O)[C@H](Cc1cnc[nH]1)NC(=O)[C@H](CCC(=O)O)NC(=O)[C@H](CC(C)C)NC(=O)[C@H](CO)NC(C)=O)C(=O)N[C@H]1CC(=O)NCCCC[C@@H](C(N)=O)NC(=O)[C@H](Cc2c[nH]c3ccccc23)NC(=O)[C@H](CCCNC(=N)N)NC(=O)[C@@H](Cc2ccc3ccccc3c2)NC(=O)[C@H](Cc2cnc[nH]2)NC1=O` was 1.6 nM.

For the origin of these results see BindingDB's records for doi:10.1016/j.bmc.2014.09.055 (University of Arizona, 2014).
